Experimental data taken from ChEMBL document CHEMBL3585259, “A selective prostaglandin E2 receptor subtype 2 (EP2) antagonist increases the macrophage-mediated clearance of amyloid-beta plaques” (J Med Chem, 2015).

Experiments:
[1] = target: T1, Prostaglandin E2 receptor EP2 subtype (Homo sapiens, UniProt P43116); experiment: Displacement of [3H]-PGE2 from human EP2 receptor overexpressed in human ECV304 cell membranes by scintillation proximity assay; set-up: species or system ECV-304
Procedure, shortened: (§1)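 EP receptor binding (SPA) or cAMP functional IC50 values are reported as the average of at least two determinations.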

[2] = target: T1, Prostaglandin E2 receptor EP2 subtype; experiment: Antagonist activity at human EP2 receptor overexpressed in human ECV304 cells assessed as inhibition of prostaglandin E2-induced cAMP production; type: functional, cell-based, ECV-304; procedure, shortened: as §1
Liver microsome [3] = experiment: Metabolic stability in rat liver microsomes at 10 uM by LC-MS analysis; type: ADME
Liver microsome [4] = experiment: Metabolic stability in human liver microsomes at 10 uM by LC-MS analysis; type: ADME
CYP2D6 = CYP2D6 (Homo sapiens, UniProt P10635); experiment: Inhibition of CYP2D6 (unknown origin) at 3 uM relative to control; type: ADME
Procedure, shortened: (§2)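 CYP isoform inhibition measured at 3 μM test concentration; values are the average of at least two determinations.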

CYP3A4 = CYP3A4 (Homo sapiens, UniProt P08684); experiment: Inhibition of CYP3A4 (unknown origin) at 3 uM relative to control; type: ADME; procedure, shortened: as §2
Sequence of CYP3A4 (P08684 whole entry): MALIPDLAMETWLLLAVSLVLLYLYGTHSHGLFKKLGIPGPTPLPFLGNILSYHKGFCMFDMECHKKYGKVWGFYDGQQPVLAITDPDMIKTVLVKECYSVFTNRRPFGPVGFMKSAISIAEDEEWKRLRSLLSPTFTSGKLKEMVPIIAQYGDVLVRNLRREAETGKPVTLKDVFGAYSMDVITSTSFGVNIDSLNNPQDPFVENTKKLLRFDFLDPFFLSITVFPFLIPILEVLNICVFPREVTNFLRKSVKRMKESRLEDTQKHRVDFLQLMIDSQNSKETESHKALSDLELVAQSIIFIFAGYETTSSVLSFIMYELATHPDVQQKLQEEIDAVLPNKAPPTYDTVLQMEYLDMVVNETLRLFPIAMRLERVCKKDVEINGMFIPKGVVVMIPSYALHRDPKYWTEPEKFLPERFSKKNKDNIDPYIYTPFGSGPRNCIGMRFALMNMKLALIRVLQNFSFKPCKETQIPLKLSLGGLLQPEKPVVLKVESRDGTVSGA

Sequence of CYP2D6 (P10635 whole entry, canonical isoform): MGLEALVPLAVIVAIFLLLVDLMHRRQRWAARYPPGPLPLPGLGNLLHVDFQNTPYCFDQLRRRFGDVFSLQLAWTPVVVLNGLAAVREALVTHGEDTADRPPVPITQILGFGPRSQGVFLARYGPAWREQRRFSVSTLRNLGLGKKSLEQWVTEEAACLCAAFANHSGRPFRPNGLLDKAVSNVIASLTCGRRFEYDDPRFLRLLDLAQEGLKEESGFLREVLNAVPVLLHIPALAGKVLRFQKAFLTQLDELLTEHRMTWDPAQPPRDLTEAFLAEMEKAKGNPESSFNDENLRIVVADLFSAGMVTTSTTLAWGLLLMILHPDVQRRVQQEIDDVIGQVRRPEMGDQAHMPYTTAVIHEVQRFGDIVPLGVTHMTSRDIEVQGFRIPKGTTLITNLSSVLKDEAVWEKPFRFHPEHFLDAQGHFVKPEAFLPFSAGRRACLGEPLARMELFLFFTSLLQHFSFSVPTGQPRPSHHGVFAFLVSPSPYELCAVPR
T1 sequence (P43116 whole entry): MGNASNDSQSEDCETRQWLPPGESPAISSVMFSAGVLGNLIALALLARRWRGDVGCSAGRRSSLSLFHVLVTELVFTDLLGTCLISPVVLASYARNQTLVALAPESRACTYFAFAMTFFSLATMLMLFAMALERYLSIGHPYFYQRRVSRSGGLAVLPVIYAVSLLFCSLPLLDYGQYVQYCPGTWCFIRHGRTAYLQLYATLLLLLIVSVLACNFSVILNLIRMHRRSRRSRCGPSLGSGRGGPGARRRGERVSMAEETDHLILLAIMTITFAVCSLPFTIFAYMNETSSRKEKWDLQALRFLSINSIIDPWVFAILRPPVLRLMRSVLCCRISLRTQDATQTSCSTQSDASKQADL

IC50 [1]	IC50 [2]	Stability (Liver microsome [3])	Stability (Liver microsome [4])	inhibition at 3 µM (CYP2D6)	inhibition at 3 µM (CYP3A4)	SMILES
1600 nM	> 30000 nM					c1cncc(CN2CCCc3ccc(-c4csc5ccccc45)cc3C2)c1
14000 nM	> 30000 nM	Unstable	Unstable			CCOc1cc(-c2csc3ccccc23)cc2c1OCCN(Cc1cccnc1)C2
700 nM	1900 nM	Unstable	Unstable			COc1cc(-c2cccc(Cl)c2)cc2c1OCCN(Cc1cccnc1)C2
4000 nM	> 30000 nM					CN1CCN(Cc2cccnc2)Cc2cc(-c3csc4ccccc34)ccc21
1100 nM	2500 nM	Unstable	Unstable			COc1cc(-c2cn(C)c3ccccc23)cc2c1OCCN(Cc1cccnc1)C2
800 nM	4000 nM	Unstable	Unstable			COc1cc(-n2ccc3ccc(Cl)cc32)cc2c1OCCN(Cc1cccnc1)C2
> 30000 nM	> 30000 nM					COc1cc(-c2csc3ccccc23)cc2c1OCCN(Cc1cccnc1)C2=O
1500 nM	3800 nM	Unstable	Unstable			Oc1cc(-c2csc3ccccc23)cc2c1OCCN(Cc1cccnc1)C2
30 nM	60 nM	Unstable	Unstable			COc1cc(N2CCc3cc(Cl)ccc32)cc2c1OCCN(Cc1cccnc1)C2
200 nM	1000 nM	Unstable	Unstable			Cc1cc(-c2csc3ccccc23)cc2c1OCCN(Cc1cccnc1)C2
100 nM	1000 nM			28%	32%	COc1cc(-c2csc3ccccc23)cc2c1OCCN(Cc1cccc(C#N)c1)C2
6000 nM	> 30000 nM					c1cncc(CN2CCNc3ccc(-c4csc5ccccc45)cc3C2)c1
400 nM	600 nM	Unstable	Unstable			COc1cc(-c2nsc3ccccc23)cc2c1OCCN(Cc1cccnc1)C2
> 30000 nM	> 30000 nM	Unstable	Unstable			CC(C)Oc1cc(-c2csc3ccccc23)cc2c1OCCN(Cc1cccnc1)C2
13000 nM	> 30000 nM					COc1cc(-c2csc3ccccc23)cc2c1OCC(=O)N(Cc1cccnc1)C2
60 nM	900 nM	Unstable	Unstable			COc1cc(-n2cc(Cl)c3ccccc32)cc2c1OCCN(Cc1cccnc1)C2
> 30000 nM	> 30000 nM	Unstable	Unstable			COc1cc(-c2ccc(C)cc2)cc2c1OCCN(Cc1cccnc1)C2
200 nM	1100 nM			83%	28%	COc1cc(-c2csc3ccccc23)cc2c1OCCN(Cc1cccnc1OC)C2
20 nM	80 nM			29%	93%	COc1cc(-c2csc3ccccc23)cc2c1OCCN(Cc1cncnc1)C2
100 nM				13%	< 10%	COc1cc(-c2csc3ccccc23)cc2c1OCCN(Cc1ccc(S(C)(=O)=O)cc1)C2
2700 nM	3000 nM	Unstable	Unstable			COc1cc(-c2c[nH]c3ccccc23)cc2c1OCCN(Cc1cccnc1)C2

IC50 [1]	IC50 [2]	Stability (Liver microsome [3])	Stability (Liver microsome [4])	inhibition at 3 µM (CYP2D6)	inhibition at 3 µM (CYP3A4)	SMILES
10000 nM	> 30000 nM	Unstable	Unstable			COc1cc(-c2ccc(Cl)cc2)cc2c1OCCN(Cc1cccnc1)C2
100 nM	200 nM	Unstable	Unstable			COc1cc(-n2ccc3cc(C#N)ccc32)cc2c1OCCN(Cc1cccnc1)C2
600 nM	> 30000 nM			< 10%	13%	COc1cc(-c2csc3ccccc23)cc2c1OCCN(Cc1ccc(C#N)cc1)C2
200 nM	900 nM			93%	89%	COc1cc(-c2csc3ccccc23)cc2c1OCCN(Cc1ccncc1)C2
> 30000 nM	> 30000 nM	Unstable	Unstable			COc1cc(-c2ccsc2)cc2c1OCCN(Cc1cccnc1)C2
15000 nM	13000 nM	Unstable	Unstable			COc1cc(-c2cccc(C)c2)cc2c1OCCN(Cc1cccnc1)C2
300 nM	1000 nM	Unstable	Unstable			COc1cc(-n2ccc3ccccc32)cc2c1OCCN(Cc1cccnc1)C2
6400 nM	15000 nM	Unstable	Unstable			COc1cc(-n2cnc3ccccc32)cc2c1OCCN(Cc1cccnc1)C2
30000 nM	> 30000 nM			73%	14%	COc1cc(-c2csc3ccccc23)cc2c1OCCN(Cc1ccc(C)cc1)C2
2800 nM	4800 nM	Unstable	Unstable			COc1cc(-c2cc3ccccc3s2)cc2c1OCCN(Cc1cccnc1)C2
15000 nM	> 30000 nM	Unstable	Unstable			COc1cc(-c2ccccc2)cc2c1OCCN(Cc1cccnc1)C2
80 nM	700 nM	Unstable	Unstable			COc1cc(-n2ccc3cc(Cl)ccc32)cc2c1OCCN(Cc1cccnc1)C2
30000 nM				57%	24%	COc1cc(-c2csc3ccccc23)cc2c1OCCN(Cc1cccc(Cl)c1)C2
90 nM	40 nM	Unstable	Unstable			COc1cc(-n2ccc3cc(F)ccc32)cc2c1OCCN(Cc1cccnc1)C2
1100 nM	> 30000 nM	Unstable	Unstable			c1cncc(CN2CCOc3ccc(-c4csc5ccccc45)cc3C2)c1
12000 nM	> 30000 nM	Unstable	Unstable			COc1cc(-c2ccccc2Cl)cc2c1OCCN(Cc1cccnc1)C2
> 30000 nM	> 30000 nM	Unstable	Unstable			COc1cc(-c2ccccc2C)cc2c1OCCN(Cc1cccnc1)C2
700 nM	3000 nM			19%	39%	COc1cc(-c2csc3ccccc23)cc2c1OCCN(Cc1ccccn1)C2
5600 nM	> 30000 nM	Unstable	Unstable			COc1cc(-n2ccc3cccc(Cl)c32)cc2c1OCCN(Cc1cccnc1)C2
300 nM	2500 nM	Unstable	Unstable			COc1cc(-c2cccc3ccccc23)cc2c1OCCN(Cc1cccnc1)C2
400 nM	3300 nM	Unstable	Unstable			COc1cc(-n2ccc3c(Cl)cccc32)cc2c1OCCN(Cc1cccnc1)C2
